Laboratory results taken from ChEMBL document CHEMBL2390929, “New nitric oxide donating 1,2,4-triazole/oxime hybrids: synthesis, investigation of anti-inflammatory, ulceroginic liability and antiproliferative activities” (Bioorg Med Chem, 2013).

What was measured:
[1] = tested on: OVCAR-8; test: Cytotoxicity against human OVCAR8 cells assessed as cell growth at 10^-5 M after 48 hrs by SRB assay; format: functional; conditions: OVCAR-8, 48 h, read-out: Activity
Outline: (§1)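 NCI 60-cell-line primary one-dose screen across nine tumour subpanels. Compound added at a single concentration of 10^-5 M and cultures incubated 48 h. Endpoint was sulforhodamine B protein staining read spectrophotometrically, with growth expressed as percent of untreated control cells.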

[2] = tested on: KM12; test: Cytotoxicity against human KM12 cells assessed as cell growth at 10^-5 M after 48 hrs by SRB assay; format: functional; conditions: KM12, 48 h, read-out: Activity; outline: as §1
[3] = tested on: IGROV-1; test: Cytotoxicity against human IGROV1 cells assessed as cell growth at 10^-5 M after 48 hrs by SRB assay; format: functional; conditions: IGROV-1, 48 h, read-out: Activity; outline: as §1
[4] = tested on: HCT-15; test: Cytotoxicity against human HCT15 cells assessed as cell growth at 10^-5 M after 48 hrs by SRB assay; format: functional; conditions: HCT-15, 48 h, read-out: Activity; outline: as §1
[5] = tested on: CCRF-CEM; test: Cytotoxicity against human CCRF-CEM cells assessed as cell growth at 10^-5 M after 48 hrs by SRB assay; format: functional; conditions: read-out: Activity; outline: as §1
[6] = tested on: HL-60(TB); test: Cytotoxicity against human HL-60(TB) cells assessed as cell growth at 10^-5 M after 48 hrs by SRB assay; format: functional; conditions: HL-60, 48 h, read-out: Activity
Outline: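 NCI 60-cell-line one-dose screen: compound added to cultures at a single concentration of 10^-5 M, incubated 48 h. End point by sulforhodamine B protein staining, read spectrophotometrically. Value is percent growth of treated cells relative to untreated control cells.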

[7] = tested on: SK-MEL-2; test: Cytotoxicity against human SK-MEL-2 cells assessed as cell growth at 10^-5 M after 48 hrs by SRB assay; format: functional; conditions: SK-MEL-2, 48 h, read-out: Activity; outline: as §1
[8] = tested on: SF-539; test: Cytotoxicity against human SF539 cells assessed as cell growth at 10^-5 M after 48 hrs by SRB assay; format: functional; conditions: SF-539, 48 h, read-out: Activity; outline: as §1
[9] = tested on: UO-31; test: Cytotoxicity against human UO31 cells assessed as cell growth at 10^-5 M after 48 hrs by SRB assay; format: functional; conditions: UO-31, 48 h, read-out: Activity
Outline: (§2)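 NCI-60 one-dose screen across nine tumour subpanels. Each agent added once at 10^-5 M, cultures incubated 48 h. Endpoint is sulforhodamine B protein staining read spectrophotometrically. Output is percent growth of treated cells relative to untreated controls.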

[10] = tested on: Malme-3M; test: Cytotoxicity against human MALME-3M cells assessed as cell growth at 10^-5 M after 48 hrs by SRB assay; format: functional; conditions: read-out: Activity; outline: as §1
[11] = tested on: CAKI-1; test: Cytotoxicity against human CAKI-1 cells assessed as cell growth at 10^-5 M after 48 hrs by SRB assay; format: functional; conditions: CAKI-1, 48 h, read-out: Activity; outline: as §1
[12] = tested on: OVCAR-4; test: Cytotoxicity against human OVCAR4 cells assessed as cell growth at 10^-5 M after 48 hrs by SRB assay; format: functional; conditions: OVCAR-4, 48 h, read-out: Activity; outline: as §1
[13] = tested on: MDA-MB-231; test: Cytotoxicity against human MDA-MB-231 cells assessed as cell growth at 10^-5 M after 48 hrs by SRB assay; format: functional; conditions: MDA-MB-231, 48 h, read-out: Activity; outline: as §1
[14] = tested on: UACC-257; test: Cytotoxicity against human UACC257 cells assessed as cell growth at 10^-5 M after 48 hrs by SRB assay; format: functional; conditions: UACC-257, 48 h, read-out: Activity; outline: as §2
[15] = tested on: Rattus norvegicus; test: Antiinflammatory activity in albino rat assessed as inhibition of carrageenan-induced paw edema at 0.28 mmol/kg, po after 1 hr relative to control; format: functional
Outline: (§3)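 Adult male albino rats (120–140 g), four per group, fasted 24 h with water allowed. Test agent suspended in 0.5% w/v aqueous CMC and given orally at 0.28 mmol/kg; controls received CMC alone. After 30 min, 0.1 mL fresh 1% carrageenan in saline was injected subplantar into the right hind paw and saline into the left. Paw thickness was measured by Vernier caliper; % inhibition = [(VR−VL)control − (VR−VL)treated]/(VR−VL)control ×100. Mean ± SEM, one-way ANOVA.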

[16] = tested on: UACC-62; test: Cytotoxicity against human UACC62 cells assessed as cell growth at 10^-5 M after 48 hrs by SRB assay; format: functional; conditions: UACC-62, 48 h, read-out: Activity; outline: as §2
[17] = tested on: PC-3; test: Cytotoxicity against human PC3 cells assessed as cell growth at 10^-5 M after 48 hrs by SRB assay; format: functional; conditions: PC-3, 48 h, read-out: Activity; outline: as §1
[18] = tested on: SR; test: Cytotoxicity against human SR cells assessed as cell growth at 10^-5 M after 48 hrs by SRB assay; format: functional; conditions: read-out: Activity; outline: as §2
[19] = tested on: Rattus norvegicus; test: Antiinflammatory activity in albino rat assessed as inhibition of carrageenan-induced paw edema at 0.28 mmol/kg, po after 3 hrs relative to control; format: functional; outline: as §3
[20] = tested on: Rattus norvegicus; test: Antiinflammatory activity in albino rat assessed as inhibition of carrageenan-induced paw edema at 0.28 mmol/kg, po after 4 hrs relative to control; format: functional; outline: as §3
[21] = tested on: NCI-H522; test: Cytotoxicity against human NCI-H522 cells assessed as cell growth at 10^-5 M after 48 hrs by SRB assay; format: functional; conditions: NCI-H522, 48 h, read-out: Activity; outline: as §1
[22] = tested on: SW-620; test: Cytotoxicity against human SW620 cells assessed as cell growth at 10^-5 M after 48 hrs by SRB assay; format: functional; conditions: SW-620, 48 h, read-out: Activity; outline: as §2
[23] = tested on: M14; test: Cytotoxicity against human M14 cells assessed as cell growth at 10^-5 M after 48 hrs by SRB assay; format: functional; conditions: M14, 48 h, read-out: Activity; outline: as §1
[24] = Induction of nitric oxide release in phosphate buffer at pH 7.4 at 0.1 mM after 6 hrs by Griess method in presence of 0.5 mM of N-acetylcysteine; format: physicochemical; conditions: pH 7.4, 6 h, 100 µM
Outline: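 Compound in DMF diluted to final 10^-4 M in 1:1 50 mM phosphate buffer pH 7.4/MeOH with 5×10^-4 M N-acetylcysteine, 37 °C. Aliquot mixed with Griess reagent, 10 min at room temperature, A546 read. Nitrite quantified against sodium nitrite standards (10–80 nmol/mL); NO expressed as mol/mol. n = 4 reaction mixtures per compound.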

[25] = tested on: LOX IMVI; test: Cytotoxicity against human LOXIMVI cells assessed as cell growth at 10^-5 M after 48 hrs by SRB assay; format: functional; conditions: read-out: Activity; outline: as §1
[26] = tested on: RPMI-8226; test: Cytotoxicity against human RPMI8226 cells assessed as cell growth at 10^-5 M after 48 hrs by SRB assay; format: functional; conditions: RPMI-8226, 48 h, read-out: Activity; outline: as §1
[27] = tested on: Rattus norvegicus; test: Antiinflammatory activity in albino rat assessed as inhibition of carrageenan-induced paw edema at 0.28 mmol/kg, po after 5 hrs relative to control; format: functional; outline: as §3
[28] = tested on: MDA-MB-468; test: Cytotoxicity against human MDA-MB-468 cells assessed as cell growth at 10^-5 M after 48 hrs by SRB assay; format: functional; conditions: MDA-MB-468, 48 h, read-out: Activity; outline: as §1
[29] = tested on: HOP-92; test: Cytotoxicity against human HOP92 cells assessed as cell growth at 10^-5 M after 48 hrs by SRB assay; format: functional; conditions: HOP-92, 48 h, read-out: Activity; outline: as §1

| Compound | growth at 10 µM [1] [%] | growth at 10 µM [2] [%] | growth at 10 µM [3] [%] | growth at 10 µM [4] [%] | growth at 10 µM [5] [%] | growth at 10 µM [6] [%] | growth at 10 µM [7] [%] | growth at 10 µM [8] [%] | growth at 10 µM [9] [%] | growth at 10 µM [10] [%] | growth at 10 µM [11] [%] | growth at 10 µM [12] [%] | growth at 10 µM [13] [%] | growth at 10 µM [14] [%] | inhibition in vivo at 280 µmol/kg [15] [%] | growth at 10 µM [16] [%] | growth at 10 µM [17] [%] | growth at 10 µM [18] [%] | inhibition in vivo at 280 µmol/kg [19] [%] | inhibition in vivo at 280 µmol/kg [20] [%] | other results |
| --- | --- | --- | --- | --- | --- | --- | --- | --- | --- | --- | --- | --- | --- | --- | --- | --- | --- | --- | --- | --- | --- |
| O/N=C(/CSc1nnc(-c2ccccc2)n1-c1ccccc1)c1ccccc1 | 93.2 | 97.5 | 108 | 101 | 91 | 92.2 | 101 | 120 | 77.4 | 100 | 85.4 | 86.6 | 68.4 | 87.6 | 60 | 87.7 | 82.8 | 92.8 | 65 | 79 | growth at 10 µM [21]: 98.5%; growth at 10 µM [22]: 98.8%; growth at 10 µM [23]: 103%; Activity [24]: 0.09 mol/mol; growth at 10 µM [25]: 104%; growth at 10 µM [26]: 85.6%; inhibition in vivo at 280 µmol/kg [27]: 75%; growth at 10 µM [28]: 93% |
| COc1ccc(-c2nnc(SC/C(=N/O)c3ccccc3)n2-c2ccccc2)cc1 | 102 | 112 | 101 | 95.1 | 83.5 | 95.9 | 106 | 107 | 87.1 | 96.5 | 96.5 | 86.4 | 117 | 98 | 58 | 94.3 | 86.4 | 75.9 | 63 | 80 | growth at 10 µM [21]: 81.6%; growth at 10 µM [22]: 114%; growth at 10 µM [23]: 106%; Activity [24]: 0.12 mol/mol; growth at 10 µM [29]: 101%; growth at 10 µM [25]: 101%; growth at 10 µM [26]: 73.5%; inhibition in vivo at 280 µmol/kg [27]: 73%; growth at 10 µM [28]: 96.5% |
| COc1ccc(-c2nnc(SC/C(=N/O)c3ccccc3)n2-c2ccccc2)cc1OC | 90.7 | 99.8 | 106 | 98.3 | 84.4 | 68.2 | 116 | 103 | 80.1 | 93.7 | 98.4 | 90.4 | 87.5 | 101 | 55 | 89.5 | 91.6 | 85.1 | 67 | 81 | growth at 10 µM [21]: 88.8%; growth at 10 µM [22]: 110%; growth at 10 µM [23]: 98.9%; Activity [24]: 0.17 mol/mol; growth at 10 µM [29]: 86.5%; growth at 10 µM [25]: 90.3%; growth at 10 µM [26]: 69.4%; inhibition in vivo at 280 µmol/kg [27]: 78%; growth at 10 µM [28]: 107% |
| COc1cc(-c2nnc(SC/C(=N/O)c3ccccc3)n2-c2ccccc2)cc(OC)c1OC | 98.3 | 108 | 99 | 99.1 | 88.5 | 81.1 | 98.3 | 102 | 69.5 | 95.3 | 79 | 84.8 | 93.7 | 102 | 61 | 84 | 92.1 | 74.8 | 64 | 76 | growth at 10 µM [21]: 82.1%; growth at 10 µM [22]: 114%; growth at 10 µM [23]: 108%; Activity [24]: 0.15 mol/mol; growth at 10 µM [29]: 81.2%; growth at 10 µM [25]: 91.7%; growth at 10 µM [26]: 73.6%; inhibition in vivo at 280 µmol/kg [27]: 68%; growth at 10 µM [28]: 119% |
| C=CCn1c(SC/C(=N\O)c2ccccc2)nnc1-c1ccc(OC)c(OC)c1 | 96.8 | 106 | 97.6 | 99 | 98.3 | 72.3 | 100 | 95.6 | 77.9 | 92.5 | 90 | 91 | 94.4 | 102 | 53 | 99.9 | 96.5 | 109 | 58 | 78 | growth at 10 µM [21]: 89%; growth at 10 µM [22]: 104%; growth at 10 µM [23]: 123%; Activity [24]: 0.13 mol/mol; growth at 10 µM [29]: 81.9%; growth at 10 µM [25]: 88.2%; growth at 10 µM [26]: 83.7%; inhibition in vivo at 280 µmol/kg [27]: 69%; growth at 10 µM [28]: 105% |
| CCn1c(SC/C(=N/O)c2ccccc2)nnc1-c1ccccc1 | 111 | 110 | 106 | 101 | 88.9 | 103 | 108 | 93.7 | 91.5 | 98.7 | 89 | 85.5 | 94.6 | 104 | 65 | 86.2 | 81.2 | 94.8 | 72 | 73 | growth at 10 µM [21]: 112%; growth at 10 µM [22]: 98.7%; growth at 10 µM [23]: 109%; Activity [24]: 0.13 mol/mol; growth at 10 µM [29]: 62.5%; growth at 10 µM [25]: 104%; growth at 10 µM [26]: 89.7%; inhibition in vivo at 280 µmol/kg [27]: 71%; growth at 10 µM [28]: 108% |
